Experimental data published in article PMC5114201 (Drugs in R&D, 2016).
Ends that are not written are not given here.

Assays:
[1] = Urinalysis, phase I study; assay type: in vivo, human; settings: healthy subjects, n = 4
Procedure, shortened: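 Healthy volunteers were randomized within each dose cohort to oral drug solution in sterile water (four subjects) or sterile-water placebo (two subjects). They fasted from midnight, were dosed at 08:00 and had no food for 2 h afterwards. Urinalysis was done before dosing and 24 h after. Dipstick-type read-outs were compared with normal ranges or indications.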

[2] = Vital signs after single oral dose, phase I study; assay type: in vivo, human; settings: 24 h post dose, healthy subjects, mean ± SD, n = 4
Procedure, shortened: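 In cohorts of four drug and two placebo (sterile water) subjects, a single oral solution was taken at 08:00 after an overnight fast, followed by 200 ml water. Blood pressure, heart rate, pulse oximetry, temperature and breathing rate were recorded pre-dose and at 0.25–24 h post dose. Values were reported as mean ± SD (range) and compared against placebo.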

[3] = intravenously administered into rats; ref unpublished preclinical toxicological data; cited from earlier work
Safety and tolerability = assay type: in vivo, human; settings: healthy subjects, 12-lead ECG at 1, 3, 6 and 12 h post dose, all cohorts
Procedure, shortened: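 Single-blind, randomized, placebo-controlled dose escalation in healthy adults. Each cohort of six had four on drug and two on sterile-water placebo. Drug was dissolved in sterile water and drunk standing, then 200 ml water, at 08:00 after fasting from midnight. A 12-lead ECG was taken pre-dose and at 1, 3, 6 and 12 h. Vital signs and clinical laboratory tests were also monitored.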

Caco-2 monolayer = settings: cited from earlier work
[4] = 0.08 mg/kg single oral dose, 0 h pre dose (baseline)
[5] = 0.08 mg/kg single oral dose, 24 h post dose
[6] = 0.7 mg/kg single oral dose, 0 h pre dose (baseline)
[7] = 0.7 mg/kg single oral dose, 24 h post dose

RVYIHPFHL [DAA-I, Des-aspartate-angiotensin I]
Urine bilirubin [1, 4]: Negative
Urine glucose [1, 4]: Normal
Urine haemoglobin [1, 4]: Negative
Urine ketones [1, 4]: Negative
Urine nitrite [1, 4]: Negative
Urine protein [1, 4]: Negative
Urine urobilinogen [1, 4]: Normal
Urine bilirubin [1, 5]: Negative
Urine glucose [1, 5]: Normal
Urine haemoglobin [1, 5]: Negative
Urine ketones [1, 5]: Negative
Urine nitrite [1, 5]: Negative
Urine protein [1, 5]: Negative
Urine urobilinogen [1, 5]: Normal
Urine bilirubin [1, 6]: Negative
Urine glucose [1, 6]: normal
Urine haemoglobin [1, 6]: Negative
Urine ketones [1, 6]: Negative
Urine nitrite [1, 6]: Negative
Urine protein [1, 6]: Negative
Urine urobilinogen [1, 6]: Normal
Urine bilirubin [1, 7]: Negative
Urine glucose [1, 7]: normal
Urine haemoglobin [1, 7]: Negative
Urine ketones [1, 7]: Negative
Urine nitrite [1, 7]: Negative
Urine protein [1, 7]: Negative
Urine urobilinogen [1, 7]: Normal
Blood pressure, diastolic ([2]; 0.08 mg/kg single oral dose): 68 ± 5 mmHg
Blood pressure, systolic ([2]; 0.08 mg/kg single oral dose): 120 ± 4 mmHg
Blood pressure, diastolic ([2]; 0.7 mg/kg single oral dose): 67 ± 7 mmHg
Blood pressure, systolic ([2]; 0.7 mg/kg single oral dose): 114 ± 7 mmHg
Time to degradation by plasma enzymes [3]: 2 to 5 min
ECGs (Safety and tolerability): normal
Transport across Caco-2 monolayer (Caco-2 monolayer): cross the Caco-2 monolayer via passive diffusion
